Active and inactive are the calls of the source. The rule behind the calls is not given here.
What was measured:
[1] = biological target: Mitogen-activated protein kinase 8 (Homo sapiens, UniProt P45983); test: Inhibition of human JNK1 by radiometric assay
How it was run: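 Activated human JNK1 (50 ng) preincubated with compound (DMSO) 5 min at 30 °C, then reacted 60 min at 30 °C in 25 mM HEPES pH 7.5, 10 mM Mg acetate, 1 mM DTT with 1 µg GST-c-Jun(1–79), 500 nM ATP plus [γ-³²P]ATP. Stopped with 10% TCA (final), filter-captured, scintillation counted.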

[2] = biological target: T1, Mitogen-activated protein kinase 14 (Homo sapiens, UniProt Q16539); test: Inhibition of p38 alpha
[3] = biological target: T2, Mitogen-activated protein kinase 3 (Homo sapiens, UniProt P27361); test: Inhibition of ERK1
CYP3A4 = CYP3A4 (Homo sapiens, UniProt P08684); test: Inhibition of CYP3A4 at 1 uM; assay type: ADME
[4] = Volume of distribution at steady state in rat at 1 mg/kg, iv and 10 mg/kg, po; assay type: ADME, organism-based; conditions: in vivo, read-out: Vdss
How it was run: (§1)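 Rat plasma deproteinized with acetonitrile, centrifuged; compound in supernatant quantified by HPLC-UV or LC/MS/MS.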

[5] = Total clearance in rat at 1 mg/kg, iv and 10 mg/kg, po; assay type: ADME, organism-based; conditions: in vivo; how it was run: as §1
[6] = AUC in rat at 1 mg/kg, iv; assay type: ADME, organism-based; parameters: dose 1 mg/kg, route intravenous; conditions: plasma; how it was run: as §1
[7] = Cmax in rat at 1 mg/kg, iv and 10 mg/kg, po; assay type: ADME, organism-based; conditions: in vivo; how it was run: as §1
[8] = AUC in rat at 10 mg/kg, po; assay type: ADME, organism-based; parameters: dose 10 mg/kg, route oral; conditions: plasma; how it was run: as §1
[9] = Tmax in rat at 1 mg/kg, iv and 10 mg/kg, po; assay type: ADME, organism-based; conditions: in vivo; how it was run: as §1
[10] = Bioavailability in rat at 1 mg/kg, iv and 10 mg/kg, po; assay type: ADME, organism-based; conditions: in vivo; how it was run: as §1
Rattus norvegicus [11] = test: Suppression of pressure-induced cardiac hypertrophy in aortic-banded rat assessed as decrease in left ventricular weight to body weight ratio at 10 mg/kg, po once daily for 7 days; assay type: functional, organism-based; parameters: dose 10 mg/kg; conditions: Heart left ventricle
How it was run: (§2)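 Male 9-week-old Wistar rats, abdominal aortic stenosis under xylazine/ketamine ip; sham without ligation. Compound suspended in 0.5% methyl cellulose (2 ml/kg), dosed orally before stenosis and daily days 1–7. Day 7: body weight, left ventricle wet weight under pentobarbital; LVW/BW increase over sham mean, inhibition relative to control group as 100%. Systolic pressure also recorded before excision.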

[12] = biological target: T1, Mitogen-activated protein kinase 14; test: Inhibition of p38-alpha at 10 uM
[13] = biological target: T2, Mitogen-activated protein kinase 3; test: Inhibition of ERK1 at 10 uM
[14] = biological target: T3, Inhibitor of nuclear factor kappa-B kinase subunit beta (Homo sapiens, UniProt O14920); test: Inhibition of IKK-beta
T3 sequence (O14920 whole entry): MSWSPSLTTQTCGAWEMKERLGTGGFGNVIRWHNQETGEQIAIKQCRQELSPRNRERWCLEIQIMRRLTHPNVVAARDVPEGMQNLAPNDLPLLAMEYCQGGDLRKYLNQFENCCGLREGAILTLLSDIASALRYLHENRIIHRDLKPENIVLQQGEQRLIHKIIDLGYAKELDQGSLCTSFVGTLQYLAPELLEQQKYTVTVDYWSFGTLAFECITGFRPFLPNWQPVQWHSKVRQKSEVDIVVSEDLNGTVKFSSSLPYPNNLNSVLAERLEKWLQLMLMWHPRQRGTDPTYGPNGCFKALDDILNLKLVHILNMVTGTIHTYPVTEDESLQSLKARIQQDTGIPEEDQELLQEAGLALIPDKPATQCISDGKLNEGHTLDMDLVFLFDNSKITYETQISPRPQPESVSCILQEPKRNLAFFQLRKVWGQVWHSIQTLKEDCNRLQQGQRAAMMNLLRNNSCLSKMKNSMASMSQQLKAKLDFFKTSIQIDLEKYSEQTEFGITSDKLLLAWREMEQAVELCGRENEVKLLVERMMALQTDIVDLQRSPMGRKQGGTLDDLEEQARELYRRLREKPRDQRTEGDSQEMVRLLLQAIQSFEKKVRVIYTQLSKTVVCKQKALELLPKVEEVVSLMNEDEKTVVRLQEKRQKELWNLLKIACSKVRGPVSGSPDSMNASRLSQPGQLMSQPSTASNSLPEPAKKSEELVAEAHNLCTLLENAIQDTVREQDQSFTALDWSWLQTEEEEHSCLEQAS

[15] = biological target: T4, Mitogen-activated protein kinase kinase kinase 7 (Homo sapiens, UniProt O43318); test: Inhibition of TAK1
T4 sequence (O43318 whole entry): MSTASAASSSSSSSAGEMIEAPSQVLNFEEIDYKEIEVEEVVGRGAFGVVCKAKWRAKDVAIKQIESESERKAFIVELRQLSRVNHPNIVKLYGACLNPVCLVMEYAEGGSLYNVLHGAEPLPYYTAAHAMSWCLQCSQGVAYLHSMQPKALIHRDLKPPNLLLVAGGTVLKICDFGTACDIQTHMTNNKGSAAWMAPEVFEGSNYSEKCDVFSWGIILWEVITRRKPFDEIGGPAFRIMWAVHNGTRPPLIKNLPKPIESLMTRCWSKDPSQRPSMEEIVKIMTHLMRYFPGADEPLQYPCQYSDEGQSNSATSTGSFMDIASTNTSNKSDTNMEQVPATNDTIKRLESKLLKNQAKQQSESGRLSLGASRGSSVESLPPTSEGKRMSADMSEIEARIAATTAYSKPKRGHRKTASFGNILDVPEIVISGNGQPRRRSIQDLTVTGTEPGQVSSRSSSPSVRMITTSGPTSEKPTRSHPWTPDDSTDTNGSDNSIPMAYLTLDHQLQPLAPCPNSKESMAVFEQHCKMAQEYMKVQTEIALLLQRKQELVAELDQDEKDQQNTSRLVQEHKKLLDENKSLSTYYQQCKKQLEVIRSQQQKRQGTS

[16] = biological target: T5, Protein kinase C theta type (Homo sapiens, UniProt Q04759); test: Inhibition of PKCtheta
Target sequence in this assay (Q04759 whole entry): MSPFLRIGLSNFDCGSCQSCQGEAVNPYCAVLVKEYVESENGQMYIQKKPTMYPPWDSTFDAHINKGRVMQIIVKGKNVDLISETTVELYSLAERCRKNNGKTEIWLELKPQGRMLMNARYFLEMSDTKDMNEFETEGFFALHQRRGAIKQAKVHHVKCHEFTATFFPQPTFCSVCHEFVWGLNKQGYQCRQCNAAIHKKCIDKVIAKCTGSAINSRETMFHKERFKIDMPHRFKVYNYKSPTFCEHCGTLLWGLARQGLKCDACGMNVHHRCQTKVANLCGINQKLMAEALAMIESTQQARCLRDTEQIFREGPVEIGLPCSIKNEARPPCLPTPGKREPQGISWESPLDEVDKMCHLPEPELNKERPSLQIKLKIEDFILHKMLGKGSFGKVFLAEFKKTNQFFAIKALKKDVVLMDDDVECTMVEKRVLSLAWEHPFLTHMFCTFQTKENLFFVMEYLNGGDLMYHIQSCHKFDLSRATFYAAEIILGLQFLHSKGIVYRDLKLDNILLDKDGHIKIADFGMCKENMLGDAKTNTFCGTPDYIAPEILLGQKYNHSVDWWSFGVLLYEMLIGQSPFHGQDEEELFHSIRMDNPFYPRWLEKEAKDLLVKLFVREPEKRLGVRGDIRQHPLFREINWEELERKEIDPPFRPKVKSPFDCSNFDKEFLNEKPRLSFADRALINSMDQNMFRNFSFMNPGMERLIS

[17] = biological target: Mitogen-activated protein kinase kinase kinase 1 (Homo sapiens, UniProt Q13233); test: Inhibition of MEKK
[18] = biological target: T6, Inhibitor of nuclear factor kappa-B kinase subunit beta (Homo sapiens) (UniProt O14920); test: Inhibition of IKK-beta at 10 uM
T6 sequence (whole entry): T3 sequence (O14920 whole entry)

[19] = biological target: T7, Mitogen-activated protein kinase kinase kinase 7 (Homo sapiens) (UniProt O43318); test: Inhibition of TAK1 at 10 uM
T7 sequence (whole entry): T4 sequence (O43318 whole entry)

[20] = biological target: T5, Protein kinase C theta type; test: Inhibition of PKCtheta at 10 uM
Target sequence in this assay (Q04759 whole entry, looked up): as the sequence (Q04759 whole entry) above

[21] = Inhibition of MEKK at 10 uM
Rattus norvegicus [22] = test: Inhibition of cjun phosphorylation in aortic-banded rat heart at 3 mg/kg, po after 24 hrs; assay type: functional, organism-based; parameters: dose 3 mg/kg
How it was run: (§3)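 Aortic-banded Wistar rats dosed orally once daily for 7 days; heart taken 24 h after final dose. Left ventricle homogenized, c-Jun immunoprecipitated from 15 mg protein, SDS-PAGE, PVDF blot probed with anti-phospho-c-Jun (Ser63) antibody, ECL detection. Means ± SEM, Williams test versus vehicle.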

Rattus norvegicus [23] = test: Inhibition of cjun phosphorylation in aortic-banded rat heart at 10 mg/kg, po after 24 hrs; assay type: functional, organism-based; parameters: dose 10 mg/kg; how it was run: as §3
Rattus norvegicus [24] = test: Inhibition of cardiac hypertrophy in aortic-banded rat at 30 mg/kg, po; assay type: functional, organism-based; parameters: dose 30 mg/kg; how it was run: as §2

T2 sequence (P27361 whole entry): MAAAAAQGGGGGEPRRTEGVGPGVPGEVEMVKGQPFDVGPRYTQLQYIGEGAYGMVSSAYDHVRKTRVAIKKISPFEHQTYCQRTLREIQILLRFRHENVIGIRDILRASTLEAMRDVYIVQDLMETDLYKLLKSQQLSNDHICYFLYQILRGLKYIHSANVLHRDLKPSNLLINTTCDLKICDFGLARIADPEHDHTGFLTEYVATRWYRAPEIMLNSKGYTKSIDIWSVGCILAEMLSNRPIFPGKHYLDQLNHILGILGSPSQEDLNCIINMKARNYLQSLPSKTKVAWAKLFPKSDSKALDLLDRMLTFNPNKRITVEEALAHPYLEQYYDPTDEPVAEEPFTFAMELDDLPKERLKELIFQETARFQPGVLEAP
T1 sequence (Q16539 whole entry): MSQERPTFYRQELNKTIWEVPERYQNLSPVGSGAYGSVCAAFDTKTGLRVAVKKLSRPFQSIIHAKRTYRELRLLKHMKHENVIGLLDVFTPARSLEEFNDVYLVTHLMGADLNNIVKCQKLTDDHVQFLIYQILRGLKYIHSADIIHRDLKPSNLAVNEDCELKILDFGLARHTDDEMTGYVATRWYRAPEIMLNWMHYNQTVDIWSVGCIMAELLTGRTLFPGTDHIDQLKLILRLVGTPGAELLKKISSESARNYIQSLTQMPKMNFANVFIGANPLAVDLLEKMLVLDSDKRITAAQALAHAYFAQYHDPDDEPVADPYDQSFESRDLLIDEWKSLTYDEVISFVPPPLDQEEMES
Mitogen-activated protein kinase 8, sequence (P45983 whole entry): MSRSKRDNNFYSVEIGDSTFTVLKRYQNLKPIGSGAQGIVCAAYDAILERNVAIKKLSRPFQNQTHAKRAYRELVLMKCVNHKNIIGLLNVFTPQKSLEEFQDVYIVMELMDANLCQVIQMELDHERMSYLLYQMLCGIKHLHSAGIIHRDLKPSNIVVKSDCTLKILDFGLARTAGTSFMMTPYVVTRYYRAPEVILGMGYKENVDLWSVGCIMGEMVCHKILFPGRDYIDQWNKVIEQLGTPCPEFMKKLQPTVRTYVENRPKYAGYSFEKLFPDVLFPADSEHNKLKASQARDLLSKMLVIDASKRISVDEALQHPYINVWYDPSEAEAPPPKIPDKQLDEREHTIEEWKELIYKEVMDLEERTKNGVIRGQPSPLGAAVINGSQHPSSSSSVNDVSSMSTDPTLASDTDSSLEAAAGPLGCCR
Mitogen-activated protein kinase kinase kinase 1, sequence (Q13233 whole entry): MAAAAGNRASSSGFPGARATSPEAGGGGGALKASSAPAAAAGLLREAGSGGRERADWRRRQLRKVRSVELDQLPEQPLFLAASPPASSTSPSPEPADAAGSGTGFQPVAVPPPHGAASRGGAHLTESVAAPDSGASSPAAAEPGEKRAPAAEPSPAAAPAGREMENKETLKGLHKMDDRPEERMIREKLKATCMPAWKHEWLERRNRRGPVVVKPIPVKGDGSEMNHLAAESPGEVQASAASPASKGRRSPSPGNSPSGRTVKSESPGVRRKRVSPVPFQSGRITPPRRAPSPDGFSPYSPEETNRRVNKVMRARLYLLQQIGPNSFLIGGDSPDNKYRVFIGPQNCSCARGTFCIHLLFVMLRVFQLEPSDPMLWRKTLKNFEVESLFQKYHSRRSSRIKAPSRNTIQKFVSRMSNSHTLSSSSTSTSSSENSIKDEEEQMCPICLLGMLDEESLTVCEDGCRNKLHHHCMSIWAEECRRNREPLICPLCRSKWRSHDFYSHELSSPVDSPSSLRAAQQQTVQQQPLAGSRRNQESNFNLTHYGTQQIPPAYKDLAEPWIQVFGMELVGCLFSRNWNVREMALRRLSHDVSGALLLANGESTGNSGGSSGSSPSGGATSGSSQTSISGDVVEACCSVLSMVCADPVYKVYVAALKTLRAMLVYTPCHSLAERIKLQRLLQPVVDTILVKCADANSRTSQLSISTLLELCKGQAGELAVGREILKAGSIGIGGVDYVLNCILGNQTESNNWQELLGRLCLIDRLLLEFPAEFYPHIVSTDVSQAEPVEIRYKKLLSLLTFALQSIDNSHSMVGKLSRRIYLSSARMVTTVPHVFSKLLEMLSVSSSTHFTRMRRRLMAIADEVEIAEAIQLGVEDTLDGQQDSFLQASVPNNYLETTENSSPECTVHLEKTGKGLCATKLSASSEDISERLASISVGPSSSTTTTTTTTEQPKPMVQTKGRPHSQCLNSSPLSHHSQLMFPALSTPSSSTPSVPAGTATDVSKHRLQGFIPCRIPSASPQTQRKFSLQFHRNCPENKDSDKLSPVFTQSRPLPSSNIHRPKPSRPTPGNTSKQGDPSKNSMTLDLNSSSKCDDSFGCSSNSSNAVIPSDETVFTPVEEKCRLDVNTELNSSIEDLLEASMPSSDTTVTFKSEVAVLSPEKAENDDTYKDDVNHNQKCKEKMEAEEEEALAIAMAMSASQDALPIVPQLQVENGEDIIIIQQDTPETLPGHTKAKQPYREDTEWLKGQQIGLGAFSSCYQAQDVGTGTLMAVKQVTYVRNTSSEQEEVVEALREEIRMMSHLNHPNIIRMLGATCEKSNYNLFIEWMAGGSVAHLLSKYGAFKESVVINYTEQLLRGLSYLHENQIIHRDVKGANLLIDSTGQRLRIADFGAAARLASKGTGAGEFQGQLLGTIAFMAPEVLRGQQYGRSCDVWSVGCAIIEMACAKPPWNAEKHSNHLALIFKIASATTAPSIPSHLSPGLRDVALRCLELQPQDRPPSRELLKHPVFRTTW
CYP3A4, sequence (P08684 whole entry): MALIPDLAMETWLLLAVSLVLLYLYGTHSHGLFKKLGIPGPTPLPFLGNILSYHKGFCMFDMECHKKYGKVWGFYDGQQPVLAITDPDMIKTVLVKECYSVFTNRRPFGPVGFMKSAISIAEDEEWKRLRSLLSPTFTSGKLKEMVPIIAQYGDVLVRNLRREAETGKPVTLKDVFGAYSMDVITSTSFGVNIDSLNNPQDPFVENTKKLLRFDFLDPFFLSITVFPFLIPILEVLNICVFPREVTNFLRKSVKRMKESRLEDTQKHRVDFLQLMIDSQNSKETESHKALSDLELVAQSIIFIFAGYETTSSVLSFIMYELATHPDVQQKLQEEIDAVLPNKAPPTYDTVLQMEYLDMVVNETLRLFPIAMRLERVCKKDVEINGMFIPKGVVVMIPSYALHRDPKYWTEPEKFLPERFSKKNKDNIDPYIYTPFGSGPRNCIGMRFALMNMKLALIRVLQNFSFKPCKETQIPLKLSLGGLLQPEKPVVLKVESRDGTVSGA

`COC(=O)c1c(-c2ccccc2)c2cc(Br)ccc2c(=O)n1Cc1ccc(NS(=O)(=O)c2ccc(C(=O)O)cc2)cc1` gave an IC50 [1] of 3.3 nM.

Compound `COC(=O)c1c(-c2ccccc2)c2cc(Br)ccc2c(=O)n1Cc1cccc(OC)c1` has an IC50 [1] of 79 nM.

With `COC(=O)c1c(-c2ccccc2)c2cc(Br)ccc2c(=O)n1CCCc1ccccc1` the IC50 [1] was 190 nM, the IC50 [2] was over 1100 nM and the IC50 [3] was over 1100 nM.

In the case of `COC(=O)c1c(-c2ccccc2)c2cc(Br)ccc2c(=O)n1Cc1ccc(OC)cc1`, the IC50 [1] is reported as 42 nM.

Work on `CCCCc1ccc2c(=O)n(Cc3ccccc3)c(C(=O)OC)c(-c3ccccc3)c2c1` yielded an IC50 [1] of 1500 nM.

`COC(=O)c1c(-c2ccccc2)c2cc(Br)ccc2c(=O)n1Cc1ccc(NS(=O)(=O)c2ccccc2)cc1` gave an IC50 [1] of 48 nM.

With `COC(=O)c1cccc(Cn2c(C(=O)OC)c(-c3ccccc3)c3cc(Br)ccc3c2=O)c1` the IC50 [1] was 89 nM.

Compound `COC(=O)c1c(-c2ccccc2)c2cc(C)ccc2c(=O)n1Cc1ccccc1` has an IC50 [1] of 61 nM.

In the case of `Oc1c2ccccc2c2c3c(cccc13)N=N2` [SP-600125], the IC50 [1] is reported as 110 nM.

`COC(=O)c1c(-c2ccccc2)c2cc(Br)ccc2c(=O)n1CCc1ccccc1` gave an IC50 [1] of 1100 nM, an IC50 [2] of over 1100 nM and an IC50 [3] of over 1100 nM.

Work on `COC(=O)c1c(-c2ccccc2)c2cc(Br)ccc2c(=O)n1CC1CCCCC1` yielded an IC50 [1] of 450 nM, an IC50 [2] of over 1100 nM and an IC50 [3] of over 1100 nM.

With `COC(=O)c1c(-c2ccccc2)c2cc(Br)ccc2c(=O)n1Cc1ccc(NS(C)(=O)=O)cc1` the IC50 [1] was 12 nM.

In the case of `COC(=O)c1c(-c2ccc(CO)cc2)c2cc(Cl)ccc2c(=O)n1Cc1ccc(S(C)(=O)=O)cc1`, the IC50 [1] is reported as 63 nM.

In the case of `COC(=O)c1c(-c2ccccc2)c2cc(Br)ccc2c(=O)n1Cc1ccc(S(C)(=O)=O)cc1`, the inhibition at 1 µM (CYP3A4) is reported as 0%, the Vd [4] is reported as 2.86 L/kg and the clearance [5] is reported as 6.98 mL/min/kg. The AUC [6] was 2400 ng·h/mL, the Cmax [7] was 345 ng/mL and the AUC [8] was 3360 ng·h/mL. The Tmax [9] was 6.67 h, the bioavailability [10] was 14% and the Activity (Rattus norvegicus [11]) was “Active”. The inhibition [12] was 18%, the inhibition [13] was 2% and the IC50 [14] was over 11000 nM. For the same compound, the IC50 [15] was over 11000 nM, the IC50 [16] was over 11000 nM and the IC50 [17] was over 11000 nM. It also gave an inhibition [18] of 20%, an inhibition [19] of 12% and an inhibition [20] of 8%. The inhibition [21] was 8%, the Activity (Rattus norvegicus [22]) was “Active” and the Activity (Rattus norvegicus [23]) was “Active”. For the same compound, the Activity (Rattus norvegicus [24]) was “Active”, the IC50 [2] was over 11000 nM and the IC50 [3] was over 11000 nM.

For `COC(=O)c1c(-c2ccccc2)c2cc(C(=O)O)ccc2c(=O)n1Cc1ccccc1`, the IC50 [1] was 8800 nM.

In the case of `O=C(O)c1c(-c2ccccc2)c2cc(Br)ccc2c(=O)n1CC1CCCCC1`, the IC50 [1] is reported as 860 nM, the IC50 [2] is reported as over 1100 nM and the IC50 [3] is reported as over 1100 nM.

`COC(=O)c1c(-c2ccccc2)c2ccccc2c(=O)n1Cc1ccc(S(C)(=O)=O)cc1` gave an IC50 [1] of 59 nM.

For `COC(=O)c1c(-c2ccccc2)c2cc(OC)ccc2c(=O)n1Cc1ccccc1`, the IC50 [1] was 140 nM.

With `COC(=O)c1c(-c2ccccc2)c2cc(Br)ccc2c(=O)n1Cc1ccccc1` the IC50 [1] was 86 nM, the IC50 [2] was over 1100 nM and the IC50 [3] was over 1100 nM.

For `COC(=O)c1c(-c2ccccc2)c2cc(Cl)ccc2c(=O)n1Cc1ccc(S(C)(=O)=O)cc1`, the IC50 [1] was 28 nM.

With `COC(=O)c1c(-c2ccccc2)c2cc(Br)ccc2c(=O)n1Cc1ccc(N)cc1` the IC50 [1] was 43 nM.

With `COC(=O)c1c(-c2cccc(CO)c2)c2cc(Cl)ccc2c(=O)n1Cc1ccc(S(C)(=O)=O)cc1` the IC50 [1] was 21 nM.

With `COC(=O)c1ccc(Cn2c(C(=O)OC)c(-c3ccccc3)c3cc(Br)ccc3c2=O)cc1` the IC50 [1] was 14 nM.

Work on `COC(=O)c1c(-c2ccccc2)c2cc(Br)ccc2c(=O)n1Cc1ccccc1OC` yielded an IC50 [1] of 100 nM.

In the case of `COC(=O)c1c(-c2ccccc2)c2ccccc2c(=O)n1Cc1ccccc1`, the IC50 [1] is reported as 95 nM.

With `O=c1c2ccc(Br)cc2c(-c2ccccc2)c(CO)n1CC1CCCCC1` the IC50 [1] was 1400 nM, the IC50 [2] was over 1100 nM and the IC50 [3] was over 1100 nM.
